A short description of data set [1]: Cytotoxicity against mouse RAW264.7 cells assessed as cellular metabolic activity at 50 uM after 48 hrs by MTT assay relative to control. The data set is classed as ADME, cell-based. Particulars: read-out: Activity. In short, it runs like this: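 RAW264.7 cells at 5 × 10^4 cells/mL exposed to 50 μM test agent (DMSO solution) for 48 h. MTT then added at 5 mg/mL in sterile PBS for 4 h; formazan dissolved in DMSO and absorbance read at 490 nm. Triplicate treatments.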
(Tetrazolium assays rely on reduction of a dye to a coloured formazan, in cell work by metabolically active cells.)

A further data set deals with RAW264.7. In words: Anti-inflammatory activity in mouse RAW264.7 cells assessed as inhibition of LPS-induced NO production preincubated for 30 mins followed by LPS stimulation and measured after 24 hrs by Griess reagent based colorimetric method. Type of data set: functional, cell-based. In short, it runs like this: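 RAW264.7 murine macrophages in DMEM with 10% supplement, 37 °C, 5% CO2, grown 24 h before treatment. Test agents at several concentrations added 30 min before 1 μg/mL LPS (or no LPS). After 24 h, supernatant mixed with Griess reagents I and II; absorbance at 560 nm. IC50 derived only where cell activity at 50 μM stayed ≥50%. L-NIL as positive control.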

Each structure is given as a SMILES string.

By IC50 is commonly meant the concentration at which inhibition is half-maximal.

For `C/C=C(\C)C(=O)OC[C@]1(O)[C@H]2C[C@H]2[C@]2(C)[C@@H]3CC4=C5[C@H](/C(=C(/C)C(=O)OC)C(=O)[C@H](O)[C@@]5(C)[C@@H]5C[C@H]45)[C@@]34OC(=O)C(COC(C)=O)=C4C[C@@H]12`, the viability at 48 h, 50 µM in data set [1] is below 50%. On to `COC(=O)/C(C)=C1\C(=O)[C@H](O)[C@]2(C)C3=C(C[C@@H]4[C@]5(OC(=O)C(CO)=C5C[C@H]5[C@H](COC(C)=O)[C@H]6C[C@H]6[C@]45C)[C@H]31)[C@H]1C[C@H]12`, for which, in data set [1], the viability at 48 h, 50 µM came out at 97%. In addition, in the data set with RAW264.7, the IC50 stood at 3.7 µM. For `COC(=O)CCC(=O)OCC1=C2C[C@H]3[C@](O)(COC(=O)/C=C(\C)CO)[C@H]4C[C@H]4[C@]3(C)[C@@H]3CC4=C5[C@H](/C(=C(\C)C(=O)OC)C(=O)[C@H](O)[C@@]5(C)[C@@H]5C[C@H]45)[C@]23OC1=O` the same measures were 71.5% and 23.1 µM. As to `CC1=C2C3=C4[C@](C)([C@@H]5C[C@@H]5[C@@]4(O)C[C@@H]4[C@]35OC(=O)C3=C5C[C@H]5[C@](O)(COC(=O)/C=C(\C)COC(=O)CCC(=O)OC3)[C@H]3C[C@H]3[C@]45C)[C@@H](O)[C@@]2(O)OC1=O`, the viability at 48 h, 50 µM in data set [1] is below 50%.

Regarding `COC(=O)/C(C)=C1\C(=O)[C@H](O)[C@@]2(C)[C@@H]3C[C@@H]3[C@@]34CCC5=C6C3=C(C(=O)[C@H](O)[C@@]6(C)[C@@H]3C[C@H]53)[C@](C)(C(=O)OC)[C@@H]1[C@@]24O`, the viability at 48 h, 50 µM in data set [1] was below 50%. For `COC(=O)/C(C)=C1/C(=O)[C@H](O)[C@]2(C)C3=C(C[C@@H]4[C@]5(OC(=O)C6=C5C[C@H]5[C@](O)(COC(=O)/C(C)=C/COC(=O)CCC(=O)OC6)[C@H]6C[C@H]6[C@]45C)[C@H]31)[C@H]1C[C@H]12`, in data set [1], the viability at 48 h, 50 µM came to 66.5%. In addition, the IC50 in the data set on RAW264.7 was determined as 25.5 µM. As for `CO[C@@]12OC(=O)C(C)=C1C1=C3[C@](C)([C@@H]4C[C@@H]4[C@@]3(O)C[C@@H]3[C@]14OC(=O)C1=C4C[C@H]4[C@](O)(COC(=O)/C(C)=C/COC(=O)CCC(=O)OC1)[C@H]1C[C@H]1[C@]34C)[C@H]2O`, the viability at 48 h, 50 µM in data set [1] is below 50%.

As for `CC(=N)NCCCC[C@H](N)C(=O)O` [L-NIL], the viability at 48 h, 50 µM in data set [1] was found to be 93.3%. Also, the IC50 with RAW264.7 was 7 µM. Consider `C/C=C(\C)C(=O)OC[C@]1(O)[C@H]2C[C@H]2[C@]2(C)[C@@H]3C[C@@]4(O)C5=C(C6=C(C)C(=O)O[C@]6(O)[C@H](O)[C@@]5(C)[C@@H]5C[C@@H]54)[C@@]34OC(=O)C(COC(C)=O)=C4C[C@@H]12` [SARCANDROLIDE D], for which the viability at 48 h, 50 µM in data set [1] was below 50%. Turning to `COC(=O)/C(C)=C1\C(=O)[C@H](O)[C@]2(C)C3=C(C[C@@H]4[C@]5(OC(=O)C6=C5C[C@H]5[C@](O)(COC(=O)/C(C)=C/COC(=O)CCC(=O)OC6)[C@H]6C[C@H]6[C@]45C)[C@H]31)[C@H]1C[C@H]12` [SHIZUKAOL B], the viability at 48 h, 50 µM in data set [1] is 55.4%. Moreover, the IC50 in the data set on RAW264.7 is above 50 µM. For `COC(=O)/C(C)=C1\C(=O)[C@H](O)[C@]2(C)C3=C(C[C@@H]4[C@]5(OC(=O)C6=C5C[C@H]5[C@](O)(COC(=O)/C=C(\C)COC(=O)CCC(=O)OC6)[C@H]6C[C@H]6[C@]45C)[C@H]31)[C@H]1C[C@H]12` [SHIZUKAOL F] the same measures were 53.1% and above 50 µM. With `CC1=C2C3=C4[C@@](C)(C(=O)[C@@]2(O)OC1=O)[C@@H]1C[C@@H]1[C@@]4(O)C[C@@H]1[C@]32OC(=O)C3=C2C[C@H]2[C@](O)(COC(=O)/C(C)=C/COC(=O)CCC(=O)OC3)[C@H]3C[C@H]3[C@]12C` [SPICACHLORANTIN B], in data set [1], the viability at 48 h, 50 µM is below 50%.

Values taken from ChEMBL document CHEMBL4330167, “Chloraserrtone A, a Sesquiterpenoid Dimer from Chloranthus serratus” (J Nat Prod, 2019).
